Source: publication PMC6810844 (Cellular and molecular life sciences : CMLS, 2019)

Tests used:
BoSGBPMLG-B = molecular target: T1, BoSGBPMLG-B (Bacteroides ovatus, UniProt A0ABU3IRL2); experiment: isothermal titration calorimetry; assay type: binding; details: 50 mM sodium phosphate pH 7.0, 25 °C; n fixed at 1
T1 sequence (A0ABU3IRL2 22-420): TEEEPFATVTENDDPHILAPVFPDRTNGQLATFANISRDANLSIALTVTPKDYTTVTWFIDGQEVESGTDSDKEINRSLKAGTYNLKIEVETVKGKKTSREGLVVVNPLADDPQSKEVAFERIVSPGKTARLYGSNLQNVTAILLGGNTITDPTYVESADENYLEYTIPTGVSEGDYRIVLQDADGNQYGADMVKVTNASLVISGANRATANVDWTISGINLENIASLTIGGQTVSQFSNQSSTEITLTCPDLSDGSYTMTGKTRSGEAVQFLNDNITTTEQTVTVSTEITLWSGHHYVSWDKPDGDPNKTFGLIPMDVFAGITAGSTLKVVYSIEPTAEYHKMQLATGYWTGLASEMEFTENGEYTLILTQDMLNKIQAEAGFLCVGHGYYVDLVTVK
Summary of the method: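 His6-tagged protein was produced in E. coli BL21(DE3) and purified by nickel affinity. Titrations ran at 25 °C in 50 mM sodium phosphate pH 7.0, except bMLG, which used 10 mM HEPES pH 7.0. 20–100 µM protein in the cell received one 2 µL injection, then 24 × 10 µL of 2.5–4.0 mg/mL polysaccharide or 1–2 mM oligosaccharide, with stirring at 280 rpm. MLG Ka was converted from g/L assuming a hexasaccharide motif.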

BoSGBPMLG-A = molecular target: T2, BoSGBPMLG-A (Bacteroides ovatus, UniProt A0AAN3A7L1); experiment: isothermal titration calorimetry; assay type: binding; details: 50 mM sodium phosphate pH 7.0, 25 °C
T2 sequence (A0AAN3A7L1 23-558): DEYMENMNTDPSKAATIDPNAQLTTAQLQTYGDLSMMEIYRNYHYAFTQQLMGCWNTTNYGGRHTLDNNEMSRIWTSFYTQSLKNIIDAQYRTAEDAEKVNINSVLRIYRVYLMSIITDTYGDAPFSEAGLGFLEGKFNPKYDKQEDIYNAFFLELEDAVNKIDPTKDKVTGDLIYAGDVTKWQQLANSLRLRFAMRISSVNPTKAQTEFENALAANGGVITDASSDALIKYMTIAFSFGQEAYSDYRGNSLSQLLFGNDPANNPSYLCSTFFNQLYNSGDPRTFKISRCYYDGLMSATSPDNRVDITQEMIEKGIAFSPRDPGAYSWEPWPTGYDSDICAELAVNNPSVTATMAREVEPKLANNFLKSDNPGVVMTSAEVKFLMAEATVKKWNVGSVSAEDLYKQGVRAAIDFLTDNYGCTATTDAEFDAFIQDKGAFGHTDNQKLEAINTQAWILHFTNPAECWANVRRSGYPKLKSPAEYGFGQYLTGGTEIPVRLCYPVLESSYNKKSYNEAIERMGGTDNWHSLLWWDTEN
Summary of the method: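 Recombinant His6-tagged protein was expressed in E. coli BL21(DE3), Ni-IMAC purified, and exchanged into 50 mM sodium phosphate pH 7.0. In the cell: 20–100 µM protein at 25 °C, stirred at 280 rpm. Injections: 2 µL, then 24 × 10 µL of 2.5–4.0 mg/mL polysaccharide or 1–2 mM oligosaccharide. Heat recorded. Molar polysaccharide Ka assumed a hexasaccharide motif for MLG and a Glc8-backbone motif for XyG.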

## OC[C@H]1O[C@@H](O[C@H]2[C@H](O)[C@@H](O)[C@H](O[C@H]3[C@H](O)[C@@H](O)[C@H](O[C@H]4[C@H](O)[C@@H](O)[C@H](O[C@H]5[C@H](O)[C@@H](O)[C@H](O[C@H]6[C@H](O)[C@@H](O)C(O)O[C@@H]6CO)O[C@@H]5CO)O[C@@H]4CO)O[C@@H]3CO)O[C@@H]2CO)[C@H](O)[C@@H](O)[C@@H]1O (stereo partly drawn) [Cellohexaose]
BoSGBPMLG-B
  Ka (M^-1) / BoSGBPMLG-B: (3.1 ± 0.06) × 10^3
BoSGBPMLG-A; n fixed at 1
  Ka (M^-1) / BoSGBPMLG-A: (3.39 ± 0.03) × 10^3

## OC[C@H]1O[C@@H](O[C@H]2[C@H](O)[C@@H](O)[C@H](O[C@@H]3[C@@H](O)[C@H](O[C@H]4[C@H](O)[C@@H](O)[C@H](O[C@H]5[C@H](O)[C@@H](O)[C@H](O[C@H]6[C@H](O)[C@@H](CO)OC(O)[C@@H]6O)O[C@@H]5CO)O[C@@H]4CO)O[C@H](CO)[C@H]3O)O[C@@H]2CO)[C@H](O)[C@@H](O)[C@@H]1O (stereo partly drawn) [MLG6, G4G3G4G4G3G]
BoSGBPMLG-B
  Ka (M^-1) / BoSGBPMLG-B: (3.16 ± 0.19) × 10^3
BoSGBPMLG-A
  Ka (M^-1) / BoSGBPMLG-A: (1.44 ± 0.04) × 10^4

## OC[C@H]1O[C@@H](O[C@H]2[C@H](O)[C@@H](O)[C@H](O[C@H]3[C@H](O)[C@@H](O)[C@H](O[C@@H]4[C@@H](O)[C@H](O[C@H]5[C@H](O)[C@@H](O)[C@H](O[C@H]6[C@H](O)[C@@H](O)[C@H](O[C@H]7[C@H](O)[C@@H](CO)OC(O)[C@@H]7O)O[C@@H]6CO)O[C@@H]5CO)O[C@H](CO)[C@H]4O)O[C@@H]3CO)O[C@@H]2CO)[C@H](O)[C@@H](O)[C@@H]1O (stereo partly drawn) [MLG7, G4G4G3G4G4G3G]
BoSGBPMLG-B
  Ka (M^-1) / BoSGBPMLG-B: (4.69 ± 0.13) × 10^3
BoSGBPMLG-A
  Ka (M^-1) / BoSGBPMLG-A: (4.51 ± 0.34) × 10^4
